Measured values from ChEMBL document CHEMBL1148287, “Design of potent, selective, and orally bioavailable inhibitors of cysteine protease cathepsin k” (J Med Chem, 2004).

How the values were obtained:
[1] = Selectivity ratio between IC50 against Cathepsin S and IC50 against Cathepsin K
Summary of the method: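 Recombinant human cathepsin S was run with Cbz-Val-Val-Arg-AMC at 10 μM final (Km >100 μM); human cathepsin K used Cbz-Phe-Arg-AMC at 10 μM. Both were in pH 5.5 sodium acetate with 10 mM DTT, 120 mM NaCl and 10% DMSO at 30 °C, with AMC fluorescence progress curves over 2.3 h. The ratio was taken from the fitted IC50s.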

Cathepsin K [2] = biological target: T1, Cathepsin K (Homo sapiens, UniProt P43235); test: Concentration required to inhibit 50% of cysteine protease cathepsin K of human
T1 sequence (P43235 whole entry): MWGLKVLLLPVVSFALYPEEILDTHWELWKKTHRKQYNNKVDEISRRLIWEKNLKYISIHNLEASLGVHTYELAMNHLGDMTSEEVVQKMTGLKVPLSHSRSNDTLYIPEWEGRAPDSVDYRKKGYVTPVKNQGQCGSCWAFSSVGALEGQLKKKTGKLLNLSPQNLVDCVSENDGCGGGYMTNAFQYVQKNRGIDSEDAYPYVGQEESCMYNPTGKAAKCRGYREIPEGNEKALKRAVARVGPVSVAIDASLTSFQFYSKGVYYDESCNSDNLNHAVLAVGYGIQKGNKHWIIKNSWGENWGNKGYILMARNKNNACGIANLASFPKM
Summary of the method: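 Reactions were started by adding inhibitor plus substrate to enzyme. AMC fluorescence (ex 360/em 440) progress curves were followed over 2.3 h at varied inhibitor concentrations. IC50 was fitted as rate = Vmax/(1+[I]/IC50).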

[3] = biological target: Cathepsin (H and K) (Homo sapiens) (UniProt P09668+P43235); test: Selectivity for Cathepsins H and K, ratio of IC50; type: protein assay
Sequence of Cathepsin (H and K) (Homo sapiens) (P09668 whole entry, looked up, one chain of several): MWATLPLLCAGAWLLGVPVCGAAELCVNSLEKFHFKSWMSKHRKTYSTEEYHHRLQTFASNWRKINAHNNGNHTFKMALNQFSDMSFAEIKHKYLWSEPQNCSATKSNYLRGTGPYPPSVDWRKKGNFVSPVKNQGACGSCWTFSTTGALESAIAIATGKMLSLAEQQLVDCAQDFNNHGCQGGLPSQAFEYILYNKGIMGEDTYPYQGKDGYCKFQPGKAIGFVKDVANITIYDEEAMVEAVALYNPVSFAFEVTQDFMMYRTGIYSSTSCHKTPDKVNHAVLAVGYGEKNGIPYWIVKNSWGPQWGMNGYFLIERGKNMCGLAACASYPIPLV
Summary of the method: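 Human liver cathepsin H was run with L-Arg-β-naphthalamide at 50 μM final (Km 195 μM), read at ex 340/em 420. Human cathepsin K used Cbz-Phe-Arg-AMC at 10 μM, read at ex 360/em 440. Both were at pH 5.5 with DTT/NaCl and 10% DMSO at 30 °C, with 2.3 h progress curves. IC50s were fitted from rate vs [I] and ratioed.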

[4] = Compound was tested for its cell permeability in the Madin-Darby canine kidney cell monolayer transport assay; type: ADME, Canis lupus familiaris; conditions: dog, MDCK; read-out: Activity
Homo sapiens = species: Homo sapiens; test: Selectivity as ratio between IC50 against Cathepsin V and IC50 against Cathepsin K
Summary of the method: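 Conditions were pH 5.5 acetate buffer with 10 mM DTT, 120 mM NaCl and 10% DMSO at 30 °C, with fluorescence progress curves over 2.3 h. The IC50 fits gave the ratio.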

[5] = Percent instability was measured by Rat S9 liver […] metabolism assay, in vitro; type: ADME, Liver S9 fraction; conditions: read-out: Activity
Summary of the method: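 Rat S9 liver metabolism, read as % metabolized after 1 h incubation at 37 °C, run in duplicate.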

Cathepsin K [6] = biological target: T2, Cathepsin K (Rattus norvegicus, UniProt O35186); test: Inhibition of cysteine protease cathepsin K of rat
T2 sequence (O35186 whole entry): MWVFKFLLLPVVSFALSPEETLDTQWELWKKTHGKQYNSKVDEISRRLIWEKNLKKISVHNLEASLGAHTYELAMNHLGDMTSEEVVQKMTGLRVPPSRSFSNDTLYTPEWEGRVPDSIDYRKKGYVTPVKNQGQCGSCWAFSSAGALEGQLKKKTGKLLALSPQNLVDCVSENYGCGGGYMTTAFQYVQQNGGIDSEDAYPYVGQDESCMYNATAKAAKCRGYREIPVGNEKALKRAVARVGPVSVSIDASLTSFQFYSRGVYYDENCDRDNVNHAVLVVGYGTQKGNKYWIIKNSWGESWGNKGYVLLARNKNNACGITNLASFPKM

[7] = Selectivity as ratio between IC50 against Cathepsin B and IC50 against Cathepsin K
Summary of the method: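 Human liver cathepsin B and recombinant human cathepsin K were each run with Cbz-Phe-Arg-AMC at 10 μM final (Km 400 and 70 μM). Both used pH 5.5 acetate/DTT/NaCl buffer, 10% DMSO, 30 °C and a 2.3 h fluorescence progress-curve read (ex 360/em 440). IC50s were fitted from rate vs [I], and the ratio of the two IC50s was taken.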

[8] = Selectivity as ratio between IC50 against Cathepsin L and IC50 against Cathepsin K
Summary of the method: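 Both assays used pH 5.5 acetate/DTT/NaCl, 10% DMSO, 30 °C and AMC fluorescence progress curves over 2.3 h. IC50s were fitted from rate vs [I] and taken as a ratio.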

[9] = Peak plasma concentration in rat; type: ADME, organism-based
Summary of the method: (§1)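 Rats were dosed iv into the femoral vein at 5 mg/kg or orally at 10 mg/kg, from a solution in 15% solutol/citrate buffer/0.1% ascorbic acid, pH 3.5. Blood was drawn from a jugular cannula before dosing and at 0.03–24 h, then clotted to serum. Samples were acetonitrile-precipitated with internal standard and analysed by LC-MS/MS (MRM). Parameters came from noncompartmental analysis.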

[10] = Bioavailability in rat; type: ADME, organism-based; conditions: in vivo; summary of the method: as §1
[11] = Area Under plasma concentration time curve in rat upon peroral administration; type: ADME, organism-based; conditions: po; summary of the method: as §1
[12] = Maximum time required to achieve Cmax was determined in rat; type: ADME, organism-based; conditions: in vivo; summary of the method: as §1
[13] = Half-life in rat; type: ADME, organism-based; conditions: in vivo; summary of the method: as §1

Ratio [1]	IC50 (Cathepsin K [2]) [nM]	IC50 (Cathepsin K [6]) [nM]	other results	Structure (SMILES)
2.3	0.26	–	–	CCCC[C@H](NC(=O)OC(C(C)C)C(C)C)C(=O)C(=O)Nc1[nH]nc2cccc(F)c12
1.7	0.47	5.5	Ratio [3]: 2100; Papp [4]: 37 ×10⁻⁶ cm/s; Ratio (Homo sapiens): 14; metabolised [5]: 68%; Ratio [7]: 1100; Ratio [8]: 26	CCCC[C@H](NC(=O)OC(C(C)C)C(C)C)C(=O)C(=O)Nc1[nH]ncc1C
–	47	–	–	CC(C)C(OC(=O)N[C@H](C(=O)C(=O)NCc1cccs1)C(C)C)C(C)C
–	14	–	–	CC(C)C(OC(=O)N[C@@H](CC1CCCCC1)C(=O)C(=O)NCc1cccs1)C(C)C
–	62	1600	–	CCCC[C@H](NC(=O)OC(C(C)C)C(C)C)C(=O)C(=O)Nc1ccnn1CCC(C)(C)C
–	83	–	Cmax [9]: 690 ng/mL; bioavailability [10]: 15%; AUC [11]: 920 ng·h/mL; metabolised [5]: 96%; Tmax [12]: 0.633 h; half-life [13]: 2.83 h	CCCC[C@H](NC(=O)OC(C(C)C)C(C)C)C(=O)C(=O)Nc1nncs1
4.2	0.24	–	–	CCCC[C@H](NC(=O)OC(C(C)C)C(C)C)C(=O)C(=O)Nc1[nH]ncc1Br
–	0.71	–	–	CCCC[C@H](NC(=O)OC(C(C)C)C(C)C)C(=O)C(=O)Nc1cc(C)n[nH]1
–	0.65	12	–	CCCC[C@H](NC(=O)OC(C(C)C)C(C)C)C(=O)C(=O)Nc1cc(-c2ccccc2)n[nH]1
–	360	–	–	CC(C)C(OC(=O)N[C@@H](C)C(=O)C(=O)NCc1cccs1)C(C)C
–	95	–	–	CCCC[C@H](NC(=O)OC(C(C)C)C(C)C)C(=O)C(=O)Nc1cccnc1
59	39	2700	Ratio [3]: > 320; Ratio (Homo sapiens): 120; Ratio [7]: > 320; Ratio [8]: 260	CCCC[C@H](NC(=O)OC(C(C)C)C(C)C)C(=O)C(=O)Nc1ccnn1CC(C)C
–	52	–	–	CCCC[C@H](NC(=O)OC(C(C)C)C(C)C)C(=O)C(=O)Nc1cnccn1
–	250	–	–	CCCC[C@H](NC(=O)OC(C(C)C)C(C)C)C(=O)C(=O)Nc1ccc2ccccc2n1
7	–	–	Ratio [3]: 18; Ratio (Homo sapiens): 20; Ratio [7]: 520; Ratio [8]: 25	CCCC[C@H](NC(=O)OC(C(C)C)C(C)C)C(=O)C(=O)Nc1cc(-c2ccccc2)[nH]n1
41	27	1700	Ratio [3]: > 470; Ratio (Homo sapiens): 63; Ratio [7]: > 470; Ratio [8]: 220	CCCC[C@H](NC(=O)OC(C(C)C)C(C)C)C(=O)C(=O)Nc1ccnn1CC1CC1
8.3	62	1200	Ratio (Homo sapiens): 19; Ratio [7]: > 200; Ratio [8]: 40	CCCC[C@H](NC(=O)OC(C(C)C)C(C)C)C(=O)C(=O)Nc1ccnn1-c1ccccn1
–	12000	–	–	CC(C)C(OC(=O)NCC(=O)C(=O)NCc1cccs1)C(C)C
–	4.8	–	–	CCCC[C@H](NC(=O)OC(C(C)C)C(C)C)C(=O)C(=O)Nc1cc2ccccc2cn1

Ratio [1]	IC50 (Cathepsin K [2]) [nM]	IC50 (Cathepsin K [6]) [nM]	other results	Structure (SMILES)
–	17	1000	–	CCCC[C@H](NC(=O)OC(C(C)C)C(C)C)C(=O)C(=O)Nc1ccnn1C(C)C
–	27	–	–	CC(C)C(OC(=O)N[C@@H](Cc1ccccc1)C(=O)C(=O)NCc1cccs1)C(C)C
–	9.2	–	–	CCCC[C@H](NC(=O)OC(C(C)C)C(C)C)C(=O)C(=O)NCc1cccs1
–	20	1100	–	CCCC[C@H](NC(=O)OC(C(C)C)C(C)C)C(=O)C(=O)Nc1ccnn1C1CCCC1
–	24	–	–	CC(C)C[C@H](NC(=O)OC(C(C)C)C(C)C)C(=O)C(=O)NCc1cccs1
4.6	–	–	–	CCCC[C@H](NC(=O)OC(C(C)C)C(C)C)C(=O)C(=O)Nc1cc(C)[nH]n1
–	22	1200	–	CCCC[C@H](NC(=O)OC(C(C)C)C(C)C)C(=O)C(=O)Nc1ccnn1C1CCCCC1
–	2.54	–	–	CCCC[C@H](NC(=O)OC(C(C)C)C(C)C)C(=O)C(=O)N[C@H](C)c1ccccc1
3.6	0.91	–	–	CCCC[C@H](NC(=O)OC(C(C)C)C(C)C)C(=O)C(=O)Nc1[nH]ncc1C#N
3.6	1.7	–	–	CCCC[C@H](NC(=O)OC(C(C)C)C(C)C)C(=O)C(=O)Nc1[nH]ncc1C(=O)OCC
5.4	25	470	Ratio [3]: > 500; Ratio (Homo sapiens): 19; Ratio [7]: > 500; Ratio [8]: 44	CCCC[C@H](NC(=O)OC(C(C)C)C(C)C)C(=O)C(=O)Nc1ccnn1-c1ccncc1
–	5.1	–	–	CCCC[C@H](NC(=O)OC(C(C)C)C(C)C)C(=O)C(=O)Nc1ccon1
–	0.41	11	–	CCCC[C@H](NC(=O)OC(C(C)C)C(C)C)C(=O)C(=O)Nc1ccn(C)n1
–	87	–	–	CCC(C)[C@H](NC(=O)OC(C(C)C)C(C)C)C(=O)C(=O)NCc1cccs1 (some centres not stated)
–	15	790	–	CCCC[C@H](NC(=O)OC(C(C)C)C(C)C)C(=O)C(=O)Nc1ccnn1-c1ccccc1
130	15	1100	Ratio [3]: > 830; Ratio (Homo sapiens): 140; Ratio [7]: > 830; Ratio [8]: 290	CCCC[C@H](NC(=O)OC(C(C)C)C(C)C)C(=O)C(=O)Nc1ccnn1C1CCC1
–	26	1500	–	CCCC[C@H](NC(=O)OC(C(C)C)C(C)C)C(=O)C(=O)Nc1ccnn1CC
4.1	0.21	1.8	Ratio [3]: 1700; Ratio (Homo sapiens): 9.1; Ratio [7]: 1200; Ratio [8]: 25	CCCC[C@H](NC(=O)OC(C(C)C)C(C)C)C(=O)C(=O)Nc1[nH]ncc1-c1ccccc1
